pIC50: −log10 of the molar value. Active and inactive are the calls of the source. No cut-off for these calls is given here.
Tests used:
4T1 = test: Cytotoxicity against mouse 4T1 cells after 48 hrs by MTT assay; format: functional, cell-based; settings: 4T1, 48 h
Outline: (§1)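 The human cancer lines and mouse 4T1 breast cells were treated with compound for 48 h and assessed by MTT assay. IC50 is the concentration giving 50% inhibition. 5-Fluorouracil served as the MTT standard.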

DU-145 = test: Cytotoxicity against human DU145 cells after 48 hrs by MTT assay; format: functional, cell-based; settings: DU-145, 48 h; outline: as §1
BT-549 = test: Cytotoxicity against human BT549 cells after 48 hrs by MTT assay; format: functional, cell-based; settings: BT-549, 48 h; outline: as §1
HGC-27 = test: Cytotoxicity against human HGC27 cells after 48 hrs by MTT assay; format: functional, cell-based; settings: HGC-27, 48 h; outline: as §1
Bos taurus = organism: Bos taurus; test: Binding affinity to calf thymus DNA assessed as increase in viscosity at 5 uM by Rolling-ball viscometric method
MDA-MB-453 = test: Cytotoxicity against human MDA-MB-453 cells after 48 hrs by MTT assay; format: functional, cell-based; settings: MDA-MB-453, 48 h; outline: as §1
PC-3 = test: Cytotoxicity against human PC3 cells after 48 hrs by MTT assay; format: functional, cell-based; settings: PC-3, 48 h; outline: as §1
A549 = test: Cytotoxicity against human A549 cells after 48 hrs by MTT assay; format: functional, cell-based; settings: A549, 48 h; outline: as §1
HeLa = test: Cytotoxicity against human HeLa cells after 48 hrs by MTT assay; format: functional, cell-based; outline: as §1
MDA-MB-231 = test: Cytotoxicity against human MDA-MB-231 cells after 48 hrs by MTT assay; format: functional, cell-based; settings: MDA-MB-231, 48 h; outline: as §1

Row | Structure (SMILES) | pIC50 (4T1) | pIC50 (DU-145) | pIC50 (BT-549) | pIC50 (HGC-27) | Activity (Bos taurus) | pIC50 (MDA-MB-453) | pIC50 (PC-3) | pIC50 (A549) | pIC50 (HeLa) | pIC50 (MDA-MB-231)
1 | COc1cc2cc(Cn3cc(CN4C(=O)c5ccc(C)cc5C4=O)nn3)c3cc(OC)c(OC)cc3c2cc1OC | 5.00 | 5.73 | 5.41 | 5.46 | Active | 5.19 | 5.15 | 4.91 | 5.57 | 5.34
2 | COc1cc2cc(Cn3cc(COc4ccc(-c5ccccc5)cc4)nn3)c3cc(OC)c(OC)cc3c2cc1OC | 4.97 | < 4.70 | < 4.70 | < 4.70 |  | < 4.70 | 4.90 | < 4.70 | < 4.70 | < 4.70
3 | COc1cc2cc(Cn3cc(COc4c(C)cc(C)cc4C)nn3)c3cc(OC)c(OC)cc3c2cc1OC | 5.21 | < 4.70 | 4.91 | < 4.70 |  | 4.90 | < 4.70 | < 4.70 | 4.75 | < 4.70
4 | O=c1[nH]cc(F)c(=O)[nH]1 [FLUOROURACIL] |  | 5.66 |  | 4.83 |  |  | 5.92 | 5.80 | 5.73 | 5.36
5 | COc1cc2cc(Cn3cc(COc4ccccc4OC)nn3)c3cc(OC)c(OC)cc3c2cc1OC | < 4.70 | < 4.70 | < 4.70 | 5.04 |  | < 4.70 | < 4.70 | < 4.70 | 4.95 | < 4.70
6 | COc1cc2cc(Cn3cc(COc4ccc(Br)cc4)nn3)c3cc(OC)c(OC)cc3c2cc1OC | < 4.70 | < 4.70 | < 4.70 | 5.41 |  | < 4.70 | < 4.70 | < 4.70 | 5.42 | < 4.70
7 | COc1cc2cc(Cn3cc(CO)nn3)c3cc(OC)c(OC)cc3c2cc1OC | < 4.70 | < 4.70 | 5.09 | < 4.70 |  | 4.87 | < 4.70 | < 4.70 | 4.74 | 5.17
8 | COc1ccc2c3c(c4cc(OC)c(OC)cc4c2c1)C[C@H]1CCCN1C3 [(-)-ANTOFINE] |  |  |  |  |  |  |  |  |  | 7.92
9 | COc1cc2cc(Cn3cc(COc4ccc(OCc5ccccc5)cc4)nn3)c3cc(OC)c(OC)cc3c2cc1OC | 5.03 | < 4.70 | 4.84 | 5.02 |  | < 4.70 | < 4.70 | < 4.70 | 4.68 | < 4.70

From ChEMBL document CHEMBL4028832, “Design and synthesis of 1,2,3-triazolo-phenanthrene hybrids as cytotoxic agents” (Bioorg Med Chem Lett, 2017)
